# From BindingDB's records for doi:10.1021/acs.jmedchem.9b01313 (Anhui Medical University, 2019)
# Target: Hypoxia-inducible factor 1-alpha (Homo sapiens, UniProt Q16665)
# Assay: Inhibition of HIF1alpha transcriptional activity in hypoxia-induced human HCCLM3 cells co-transfected with luciferase reporter plasmid containing five copies of HREs and pRL-SV40 plasmid encoding Renilla luciferase incubated with compound under normoxia for 1 hr followed by hypoxia induction and measured after 24 hrs by HRE-dependent dual luciferase reporter gene assay
# How it was run: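 LM3 cells co-transfected with firefly luciferase reporter carrying five HRE copies plus pRL-SV40 Renilla plasmid; after transfection treated and kept under hypoxia; firefly luminescence normalized to Renilla. Single-point inhibition rate at 10 μM; IC50 for selected compounds.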
# Hypoxia-inducible factor 1-alpha, sequence (Q16665 whole entry): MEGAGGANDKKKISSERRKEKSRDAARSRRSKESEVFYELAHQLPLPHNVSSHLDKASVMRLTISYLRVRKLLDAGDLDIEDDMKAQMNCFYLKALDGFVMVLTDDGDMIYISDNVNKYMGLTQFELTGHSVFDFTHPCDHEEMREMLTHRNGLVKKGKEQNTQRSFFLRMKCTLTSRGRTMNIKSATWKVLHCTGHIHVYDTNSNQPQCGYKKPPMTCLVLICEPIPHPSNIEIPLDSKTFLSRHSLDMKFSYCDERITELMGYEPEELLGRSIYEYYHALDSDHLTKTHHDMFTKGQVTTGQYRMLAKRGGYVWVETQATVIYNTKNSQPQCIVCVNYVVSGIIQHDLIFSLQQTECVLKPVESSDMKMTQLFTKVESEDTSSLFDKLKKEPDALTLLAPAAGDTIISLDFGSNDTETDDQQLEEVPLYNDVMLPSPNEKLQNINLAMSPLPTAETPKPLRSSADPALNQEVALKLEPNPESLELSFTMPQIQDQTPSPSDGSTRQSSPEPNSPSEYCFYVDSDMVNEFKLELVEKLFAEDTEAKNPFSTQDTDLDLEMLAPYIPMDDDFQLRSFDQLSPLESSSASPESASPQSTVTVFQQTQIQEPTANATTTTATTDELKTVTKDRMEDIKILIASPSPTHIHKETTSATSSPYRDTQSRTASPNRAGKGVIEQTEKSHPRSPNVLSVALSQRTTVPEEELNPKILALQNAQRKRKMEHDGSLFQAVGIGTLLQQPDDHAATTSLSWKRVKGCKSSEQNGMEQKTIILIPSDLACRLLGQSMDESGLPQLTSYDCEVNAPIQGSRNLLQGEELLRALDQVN
row,SMILES,IC50 [µM]
1,COC(=O)c1ccc(O)c(NC(=O)COc2ccc(C34CC5CC(CC(C5)C3)C4)cc2)c1,3.08
2,O=C(NCCc1ccccc1F)c1ccc(-c2cccs2)cn1,2.48
3,O=C(NCCc1ccccc1Cl)c1ccc(-c2ccccc2)cc1,2.87
4,O=C(NCCc1ccncc1)c1ccc(-c2ccccc2)cn1,13.8
5,O=C(NCCc1ccncc1)c1nccc(-c2ccccc2)n1,10
6,O=C(NCCc1ccccc1F)c1ccc(-c2ccccc2)cn1,0.93
7,Nc1ccc(CCNC(=O)c2ccc(-c3ccccc3)cn2)cc1,11.6
8,O=C(NCCc1ccccc1F)c1ccc(-c2ccccc2F)cn1,2.16
9,COc1ccccc1-c1ccc(C(=O)NCCc2ccccc2F)nc1,0.32
10,N#Cc1ccccc1-c1ccc(C(=O)NCCc2ccccc2F)nc1,8.53
11,Cc1nc(C(=O)NCCc2ccccc2)cs1,55.7
12,O=C(NCCc1ccncc1)c1nnc(-c2ccccc2)o1,7.32
13,O=C(NCCc1ccccc1)c1ccc(-c2ccccc2)cn1,4.56
14,O=C(NCCc1ccccc1F)c1ccc(-c2ccsc2)cn1,1.41
15,O=C(NCCc1ccccc1Cl)c1ccc(-c2ccccc2)cn1,9.84
16,O=C(NCCc1cccc(Cl)c1)c1ccc(-c2ccccc2)cn1,9.84
17,O=C(NCCc1ccccc1F)c1ccc(-c2ccoc2)cn1,4.24
